This passage reports IC50 and Km results from ChEMBL document CHEMBL1145253, “Synthesis and evaluation of 3D templates based on a taxane skeleton to circumvent P-glycoprotein-associated multidrug resistance of cancer” (Bioorg Med Chem Lett, 2005).

For data set [1], the system named is KB 3-1. Kind of data set: Inhibitory concentration against human KB-3-1 cells. It counts as functional, cell-based. Summed up: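 Cytotoxicity IC50 in two human KB lines: KB-G2, a multidrug-resistant line overexpressing P-glycoprotein (Val-185) and resistant to paclitaxel and vinblastine, and its parental drug-sensitive KB-3-1 line as the control. Both lines came from an outside academic lab.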

In data set [2] the test system is KB-G2. Kind of data set: Inhibitory concentration against KB-G2 cells. The settings on record: Homo sapiens.
The target of data set [3] is ATP-dependent translocase ABCB1 (Homo sapiens, UniProt P08183). Kind of data set: Michaelis-Menten constant for human P-glycoprotein expressed in Sf9 cells.
Chain of ATP-dependent translocase ABCB1 (P08183 whole entry): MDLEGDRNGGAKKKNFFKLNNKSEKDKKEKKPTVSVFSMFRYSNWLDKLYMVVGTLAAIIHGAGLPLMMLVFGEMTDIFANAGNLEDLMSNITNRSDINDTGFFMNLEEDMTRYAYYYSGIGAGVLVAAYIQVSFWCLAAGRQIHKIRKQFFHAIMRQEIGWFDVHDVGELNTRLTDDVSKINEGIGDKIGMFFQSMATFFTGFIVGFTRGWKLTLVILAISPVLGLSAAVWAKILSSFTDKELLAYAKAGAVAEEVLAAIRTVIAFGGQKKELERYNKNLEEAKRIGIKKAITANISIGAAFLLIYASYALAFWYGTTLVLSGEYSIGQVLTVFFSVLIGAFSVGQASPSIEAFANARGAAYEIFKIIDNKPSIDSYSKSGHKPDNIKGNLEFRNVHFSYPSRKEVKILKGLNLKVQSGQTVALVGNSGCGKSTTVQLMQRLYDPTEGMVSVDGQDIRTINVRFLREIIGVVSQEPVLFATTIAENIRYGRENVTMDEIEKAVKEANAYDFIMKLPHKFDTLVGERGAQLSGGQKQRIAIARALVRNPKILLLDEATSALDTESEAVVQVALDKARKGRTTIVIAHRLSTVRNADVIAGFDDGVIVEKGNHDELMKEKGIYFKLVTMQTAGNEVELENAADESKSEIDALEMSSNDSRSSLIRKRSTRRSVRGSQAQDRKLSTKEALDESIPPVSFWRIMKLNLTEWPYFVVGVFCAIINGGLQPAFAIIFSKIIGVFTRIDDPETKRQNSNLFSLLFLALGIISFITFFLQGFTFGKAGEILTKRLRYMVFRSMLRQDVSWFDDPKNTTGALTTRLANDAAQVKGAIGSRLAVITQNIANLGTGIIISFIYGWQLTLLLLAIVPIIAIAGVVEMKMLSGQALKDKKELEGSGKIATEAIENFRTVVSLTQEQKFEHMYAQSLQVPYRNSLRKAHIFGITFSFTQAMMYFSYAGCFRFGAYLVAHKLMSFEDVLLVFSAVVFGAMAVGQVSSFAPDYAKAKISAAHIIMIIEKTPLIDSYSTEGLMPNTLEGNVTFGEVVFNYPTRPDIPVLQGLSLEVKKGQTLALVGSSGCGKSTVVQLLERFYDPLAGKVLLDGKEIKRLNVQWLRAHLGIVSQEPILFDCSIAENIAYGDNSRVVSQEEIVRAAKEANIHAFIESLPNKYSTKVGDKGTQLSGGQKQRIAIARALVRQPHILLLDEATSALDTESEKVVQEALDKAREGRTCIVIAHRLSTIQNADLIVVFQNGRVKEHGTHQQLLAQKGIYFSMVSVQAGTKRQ

A word on the IC50: it is the concentration that inhibits the measured activity by half. The low end stands for greater potency, the high end for weaker potency. Regarding `COCOc1ccc2c(c1)[C@@H]1OC(=O)O[C@]13CCC(C)=C(COC2)C3(C)C`, the half-inhibitory concentration (IC50) in data set [1] and in data set [2] was greater than 50 µM each time.

For the compound `COCOc1ccc2c(c1)[C@@H]1OC(=O)O[C@]13CCC(C)=C(CO2)C3(C)C`, the IC50 in data set [1] and in data set [2] was greater than 50 µM throughout.

`COCOc1cccc2c1[C@@H]1OC(=O)O[C@]13CCC(C)=C(CO2)C3(C)C`: the IC50 in data set [1] and in data set [2] was greater than 50 µM each time.

For orientation: Km means the substrate concentration at which the rate is half of its maximum. Regarding `CC(=O)O[C@H]1C(=O)[C@@]2(C)[C@H]([C@H](OC(=O)c3ccccc3)[C@]3(O)C[C@H](OC(=O)[C@H](O)[C@@H](NC(=O)c4ccccc4)c4ccccc4)C(C)=C1C3(C)C)[C@]1(OC(C)=O)CO[C@@H]1C[C@@H]2O` [PACLITAXEL], in data set [3], the Michaelis-Menten constant (Km) turned out to be 0.7 µM. The IC50 in data set [1] was 0.0021 µM; in data set [2], 0.6 µM.

On to `CC1=C2COc3ccccc3[C@@H]3OC(=O)O[C@@]3(CC1)C2(C)C`, for which the concentration for half-maximal inhibition (IC50) in data set [1] and in data set [2] was greater than 50 µM each time.

In the case of `CC1=C2COCc3ccccc3[C@@H]3OC(=O)O[C@@]3(CC1)C2(C)C`, the IC50 in data set [1] and in data set [2] was greater than 50 µM each time.

On to `CC1=C2CC(=O)c3ccccc3[C@@H]3OC(=O)O[C@@]3(CC1)C2(C)C`, for which the concentration for half-maximal inhibition (IC50) in data set [1] and in data set [2] was greater than 50 µM each time.

As to `COc1ccc(CCN(C)CCCC(C#N)(c2ccc(OC)c(OC)c2)C(C)C)cc1OC` (stereo not given), the Km in data set [3] amounted to 2 µM.

For the compound `COCOc1ccc2c(c1)[C@@H]1OC(=O)O[C@]13CCC(C)=C(CC2=O)C3(C)C`, the IC50 in data set [1] and in data set [2] was greater than 50 µM each time.

Turning to `C=C1C2(C)CC[C@]3(OC(=O)O[C@H]3c3c(OCOC)cccc3C2=O)C1(C)C`, the IC50 in data set [1] and in data set [2] was greater than 50 µM each time.
